Screening data from PubChem.
Compounds with a hit are over-represented: about 0.41% of the library has one in this group of screens.
CR mimetic SO = caloric restriction mimetics inhibiting age-related superoxide in yeast; S. cerevisiae aged cells, superoxide DHE fluorescence; active compounds read low; superoxide response (% of plate mean), % at 10 µM; 330,000 compounds, 0.18% hits;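 active = superoxide response under a set limit, about three screen SD below normal, cut at about 65% in these data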;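 also: yeast aged for seven days with compound at 30 °C before DHE staining; 100% = average MFI of all compound-treated wells on the plate with controls excluded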
S1P3 antag = S1P3 (human) receptor antagonism | Q99500 | CHO S1P3 NFAT-BLA reporter, FRET fluorescence, antagonist mode | inhibition, % at 4.98 µM | 170,000 compounds, 0.27% hits;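 active = inhibition above the plate cutoff, the mean inhibition of test wells on that plate plus 3 SD, cut at about 28% in these data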;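 also: cells challenged with S1P at its EC80 of 0.8 µM; blue over green emission ratio from cleaved BLA substrate after 4 h stimulation; 0% = S1P-stimulated wells and 100% = unstimulated DMSO-only wells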
Target sequence (Q99500 whole entry, looked up): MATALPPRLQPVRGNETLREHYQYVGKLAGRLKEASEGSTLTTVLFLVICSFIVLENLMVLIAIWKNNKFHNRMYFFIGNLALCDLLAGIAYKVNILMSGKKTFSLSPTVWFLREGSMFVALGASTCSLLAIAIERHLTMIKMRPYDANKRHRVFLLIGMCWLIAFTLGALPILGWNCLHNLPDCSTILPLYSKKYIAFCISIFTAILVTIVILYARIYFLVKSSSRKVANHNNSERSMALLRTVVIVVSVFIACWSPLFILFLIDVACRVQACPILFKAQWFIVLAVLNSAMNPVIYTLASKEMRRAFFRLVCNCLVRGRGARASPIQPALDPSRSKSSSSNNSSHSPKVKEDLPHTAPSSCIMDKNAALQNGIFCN
T cell modulator = T cell immune modulators affecting CD8 T cell-vesicle binding. AID 2052. response (vesicle binding), % at 7 µM. 2C CD8+ T cell-vesicle binding, flow cytometry; active compounds read low. 330,000 compounds, 0.068% hits;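 active = response, share of CD8 T cells binding vesicles, and their 90th percentile fluorescence all below set limits, cut at about 80% in these data, passing the limit was not always enough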;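 also: values below 100% mean blocked vesicle binding to the CD8+ T cells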
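Material: 2C TCR transgenic mouse naive CD8+ T cells, MACS-purified. Also added: QL9-charged Drosophila Ld/ICAM-1/B7-1 vesicles. Timing: binding 1.5 h at 37 °C. Measured by: high-throughput flow cytometry with anti-B7-1 and anti-CD8 staining. Read-out: percent CD8+ FL2 mean versus row control. Controls: Unloaded micro-vesicles (low), QL9 vesicles with 0.7% DMSO (high).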
CR mimetic CP = confirmation of caloric restriction mimetics inhibiting yeast age-related superoxide; shares compounds with CR mimetic SO; S. cerevisiae aging, superoxide DHE fluorescence; active compounds read low; superoxide response (% of plate), % at 10 µM; 850 compounds, 1% hits; AID 434994;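 active = superoxide signal below 65% of the plate average of sample wells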;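 also: cells aged with compound for 7 days at 30 degrees C before staining; 100% equals mean DHE fluorescence of all compound wells on the plate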
DHE counter = compound alters DHE oxidation or fluorescence in yeast | shares compounds with CR mimetic SO | S. cerevisiae BY4741, flow cytometry; active compounds read low | fluorescence response, % at 10 µM | 850 tested, under 10 active | AID 435000;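 active = fluorescence response below 15%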;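 also: percent of the mean fluorescence averaged over all compound wells on the plate; lower means stronger quenching of DHE signal or ROS scavenging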
The depositor's hits bear a star; i = inactive; x = not tested or not shown.

SMILES	CR mimetic SO	S1P3 antag	T cell modulator	CR mimetic CP	DHE counter
COc1ccc(NC2CCCN(C(=O)c3cn(C)c4ccccc34)C2)cc1 (stereo not given)	80	x	195	x	x
CCN1CCc2c(sc(NC(=O)Cc3ccccc3)c2C(N)=O)C1	112	x	598	x	x
CCOCCCNC(=O)C(NC(=O)c1ccc(NC(C)=O)cc1)c1ccc(C)cc1 (stereo not given)	97	-23	78	x	x
O=C(O)CN1C(=O)C2(OCCO2)c2cc(Br)ccc21	112	x	i	x	x
COC(=O)C1CCCN1C(=O)c1cccs1 (stereo not given)	113	4	186	x	x
CCOc1ccc(S(=O)(=O)N2CCCC2)cc1	112	x	325	110	109
C=CCN(CC=C)CC(O)CN(c1cc([N+](=O)[O-])ccc1OC)S(=O)(=O)c1ccccc1 (stereo not given)	96	11	175	x	x
Cc1nn(CC(=O)N2CCN(c3cccc(C(F)(F)F)c3)CC2)c(=O)c2cccn12	i	x	524	x	x
COc1ccc(C(=O)/C(C#N)=N/Nc2ccc([N+](=O)[O-])cc2)cc1	118	-1	0	x	x
Cc1cc(C)c(NC(=O)COC(=O)c2nc3nccc(C)n3n2)c(Cl)c1	112	x	153	x	x
COc1ccc(S(=O)(=O)N2CCN(c3c(C)cccc3C)CC2)cc1OC	103	-16	58	x	x
CC(=O)c1ccc(OCC(=O)Nc2ccccc2C(=O)NC2CC2)cc1	95	x	205	x	x
Cc1nc2ccccn2c1C(=O)NN	90	-5	286	x	x
c1cc2c(cc1CN1CCN(C3CCCCCC3)CC1)OCO2	44*	x	31	95	93
CCC(C)[C@H](NC(=O)[C@H](Cc1ccccc1)n1c(=O)[nH]c2ccccc2c1=O)C(=O)N1CCC[C@@H]1C(=O)O (stereo not given in full)	92	x	361	x	x
O=C(Nc1ccc(C(=O)N2CCCCC2)cc1)Nc1cccc(Cl)c1	99	x	132	x	x
COc1cccc(NC(=O)c2nc(SC)ncc2Cl)c1	106	x	326	116	123
COc1cc(C)c(S(=O)(=O)N2CCCC2)cc1C	59*	-8	310	80	92
CCC(=O)c1ccc(OCC(=O)OCC(=O)NCC2CCCCC2)cc1	102	x	169	x	x
COc1ccc(CN(CC(=O)NCCc2ccccc2)C(=O)CCC(=O)Nc2cc(C)ccn2)cc1	107	x	220	x	x
COC(=O)c1ccccc1NC(=O)CN1CCN(c2ccccn2)CC1	105	7	614	99	93
OCCN(CC#CCn1c2ccccc2c2ccccc21)CCO	106	-16	203	87	105
CC(C)(C)c1ccc(-n2ncc3c2CCCC3NC(=O)c2cnccn2)cc1 (stereo not given)	98	x	332	x	x
O=C(CSc1ccc(-c2nc3ccccc3[nH]2)cn1)Nc1ccc(S(=O)(=O)N2CCCC2)cc1	64*	-1	351	119	109
O=C(CN1CCN(c2ccccn2)CC1)Nc1cccc(Cl)c1Cl	86	x	678	111	109
SMILES	CR mimetic SO	S1P3 antag	T cell modulator	CR mimetic CP	DHE counter
Cc1nn(-c2ccccc2)c(C)c1NC(=O)COC(=O)C1CC(=O)N(CCc2ccccc2)C1 (stereo not given)	105	x	236	x	x
O=C(Cn1nc(Br)nc1Br)c1ccccc1	57*	x	309	102	101
O=C(Nc1ccc2nc3ccccc3nc2c1)c1ccc(Br)cc1	99	3	312	93	113
CCOC(=O)NC(=O)/C(C#N)=N\Nc1ccc(Cl)cc1	107	x	130	102	99
O=C(N/N=C/c1cc(Cl)c(O)c(Cl)c1)c1cc2c(ccc3ccccc32)o1	123	x	298	x	x
CC(C)(C)C(Cn1ccnc1)NC(=O)c1ccc2nc(C3CC3)oc2c1 (stereo not given)	107	x	349	x	x
CC(C)CN(C(=O)CN(C)CC(=O)Nc1ccc(Cl)c(C(F)(F)F)c1)c1c(N)n(CC(C)C)c(=O)[nH]c1=O	83	x	343	x	x
CCCNS(=O)(=O)c1ccc(OCC(=O)OC)cc1	97	x	178	x	x
N#Cc1ccccc1NC(=O)CN1CCN(c2ccccn2)CC1	98	x	254	109	100
C#Cc1cccc(-n2nnc(C(=O)OC)c2-c2ccccc2)c1	52*	x	190	96	94
CCn1c2ccccc2c2cc(/C=N/O)ccc21	83	0	332	x	x
CCOc1ccccc1NC1c2ccccc2C(=O)N1Cc1ccco1 (stereo not given)	79	1	911	x	x
CCC(=Nc1ccccc1OC)C1=C(O)CC(c2ccccc2)CC1=O (stereo not given)	67	4	271	x	x
Cc1ccc2nc(NC(=O)CN3CCN(c4ccccn4)CC3)sc2c1	97	x	187	x	x
Cc1ccc(NC(=O)C(Cc2ccccc2)n2cccc2)cc1 (stereo not given)	87	23	151	x	x
COCCCNC(=O)C1CCN(S(=O)(=O)c2ccc3nc4c(c(C(=O)O)c3c2)CCCCC4)CC1	101	x	424	x	x
COc1cc(C)c(S(=O)(=O)N2CCN(C)CC2)cc1C	114	-9	158	x	x
COc1ccc(S(=O)(=O)Nc2ccccn2)cc1OC	119	-17	994	x	x
CN(C)S(=O)(=O)c1ccc(NC(=O)CN2CCN(c3ccccn3)CC2)cc1	80	x	18	107	91
CC(C)(C)c1ccc(/C=N/OCC(=O)NCc2ccc(F)cc2)cc1	62*	-8	527	101	91
O=C(NCCCO)Nc1ccc2nc(-c3ccco3)c(-c3ccco3)nc2c1	93	x	380	x	x
Cc1cc(C)n2nc(-c3cccc(Br)c3)cc2n1	101	x	296	103	94
Cc1cccc(-n2ncc3c(N4CCOCC4)ncnc32)c1	97	-27	0	100	91
CCOc1ccc(N/N=C(/C#N)C(N)=O)cc1	46*	x	374	84	116
Cc1ccccc1Cn1cc(NC(=O)c2noc3c2CC(C(C)(C)C)CC3)cn1 (stereo not given)	65*	1	485	121	99
SMILES	CR mimetic SO	S1P3 antag	T cell modulator	CR mimetic CP	DHE counter
Cc1ccc(S(=O)(=O)NCCC(=O)OCC(=O)Nc2cccc(Cl)c2)cc1	77	x	365	x	x
COc1ccc(OC)c(NS(=O)(=O)c2ccc(Cl)nc2)c1	102	-6	211	x	x
Cn1c(CNC(=O)CNC(=O)c2cccc(Cl)c2)cc(=O)n(C)c1=O	91	x	281	x	x
Cc1ccc(NC(=O)c2nc(S(=O)(=O)Cc3ccccc3C)ncc2Cl)cc1C	133	x	185	x	x
CC(=O)c1cnc2c(-c3ccccc3)c(-c3ccccc3)nn2c1C	109	x	430	116	122
Cn1c(SCC(=O)NCC2CCCO2)nnc1-c1c[nH]c2ccccc12 (stereo not given)	119	x	193	x	x
CC(NC(=O)COC(=O)C12CC3CC(CC(Br)(C3)C1)C2)c1ccccc1 (stereo not given)	77	x	417	x	x
CCN(c1ccccc1)S(=O)(=O)c1ccc(C(=O)Nc2ccccn2)cc1	106	x	288	x	x
CC(C)C(OC(=O)CN1C(=O)COc2ccccc21)C(=O)NC1CCCC1 (stereo not given)	113	18	871	x	x
O=C(Cc1ccc(-n2c(=S)[nH]c3ccccc3c2=O)cc1)N1CCN(c2ccccc2)CC1	65*	x	264	96	93
Cc1cc(NS(=O)(=O)c2ccccc2)cc(Cl)c1O	103	13	977	87	91
CC(NCC(=O)Nc1ccccc1C(=O)NC1CC1)c1cccc(C(F)(F)F)c1 (stereo not given)	94	x	i	x	x
CCOc1ccc(OCC)c(NC(=O)C2CCN(c3cnccn3)CC2)c1	103	x	449	x	x
